From ChEMBL document CHEMBL1275400, “Design, synthesis, and DNA-binding of N-alkyl(anilino)quinazoline derivatives” (J Med Chem, 2010)
Active and inactive are the calls of the source. The calls are words filed in the database; no cut-off is given here.

Assays:
[1] = tested on: Calf thymus DNA; test: Binding affinity to calf thymus DNA in BPE buffer assessed as change in melting temperature at drug/DNA base pair ratio 1; assay type: nucleic-acid assay; settings: Bos taurus
Outline: (§1)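 Melting curves are read at 260 nm in BPE buffer, pH 7.1 (6 mM Na2HPO4, 2 mM NaH2PO4, 1 mM EDTA), in Peltier-heated 10 mm quartz cuvettes. Temperature rises from 20 to 100 °C at 1 °C/min and is monitored with a platinum probe. Tm is taken as the midpoint of the hyperchromic transition.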

[2] = tested on: Nucleic Acid; test: Binding affinity to poly(dA-dT)2 in BPE buffer assessed as change in melting temperature at drug/DNA base pair ratio 1; assay type: nucleic-acid assay; outline: as §1
[3] = tested on: Calf thymus DNA; test: Binding affinity to calf thymus DNA in BPE buffer at drug/DNA base pair ratio up to 10 by UV spectroscopic analysis; assay type: nucleic-acid assay; settings: Bos taurus
Outline: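 Absorption spectra are recorded in BPE buffer, pH 7.1, at a constant drug concentration of 20 μM. Aliquots of concentrated calf thymus DNA are added to cover a range of DNA-phosphate/drug ratios.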

[4] = tested on: Calf thymus DNA; test: Binding affinity to calf thymus DNA at drug/DNA base pair ratio up to 4 by circular dichroism analysis; assay type: nucleic-acid assay; settings: Bos taurus
Outline: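 CD spectra are recorded in 1 mM sodium cacodylate buffer, pH 7.0, in 10 mm quartz cuvettes, averaging four scans. A 50 μM drug solution is diluted stepwise with 5 mM DNA. Alternatively, the drug–DNA complex at high P/D is diluted with pure ligand solution to reach the desired drug/DNA ratio.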

[5] = molecular target: T1, DNA topoisomerase 1 (Homo sapiens) (UniProt P11387); test: Inhibition of human recombinant topoisomerase 1-mediated supercoiled pUC19 DNA relaxation up to 100 uM […] by agarose gel electrophoresis analysis; settings: in the assay text read “45 mins” for “2 hrs”
T1 sequence (whole entry): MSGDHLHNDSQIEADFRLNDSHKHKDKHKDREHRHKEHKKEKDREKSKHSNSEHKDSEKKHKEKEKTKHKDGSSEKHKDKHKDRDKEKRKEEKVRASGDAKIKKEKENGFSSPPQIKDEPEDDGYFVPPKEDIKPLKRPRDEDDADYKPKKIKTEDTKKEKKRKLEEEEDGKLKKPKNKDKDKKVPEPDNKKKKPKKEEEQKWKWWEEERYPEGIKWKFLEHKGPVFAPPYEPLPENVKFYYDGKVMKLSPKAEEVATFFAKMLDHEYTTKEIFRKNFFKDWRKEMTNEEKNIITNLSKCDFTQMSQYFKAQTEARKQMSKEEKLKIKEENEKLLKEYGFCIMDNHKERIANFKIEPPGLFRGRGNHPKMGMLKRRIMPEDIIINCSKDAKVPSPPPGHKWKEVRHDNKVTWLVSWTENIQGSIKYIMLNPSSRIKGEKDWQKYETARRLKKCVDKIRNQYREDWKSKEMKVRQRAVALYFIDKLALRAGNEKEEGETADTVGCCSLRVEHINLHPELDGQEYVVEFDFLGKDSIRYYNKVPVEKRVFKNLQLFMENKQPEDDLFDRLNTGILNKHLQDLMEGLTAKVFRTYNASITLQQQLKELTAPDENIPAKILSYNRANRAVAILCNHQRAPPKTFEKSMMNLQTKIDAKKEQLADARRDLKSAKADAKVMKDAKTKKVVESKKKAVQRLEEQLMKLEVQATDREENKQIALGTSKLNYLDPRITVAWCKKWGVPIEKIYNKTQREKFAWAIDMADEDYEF
Outline: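 Supercoiled pUC19 (130 ng) is incubated with 4 units of recombinant human topoisomerase I for 45 min at 37 °C. The relaxation buffer is 50 mM Tris pH 7.8, 50 mM KCl, 10 mM MgCl2, 1 mM DTT and 1 mM EDTA, with graded drug. Reactions are stopped with 0.25% SDS and 250 μg/mL proteinase K. Samples are run on 1% agarose for 2 h at 120 V and stained with ethidium bromide.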

[6] = tested on: PC-3; test: Antiproliferative activity against human PC3 cells after 72 hrs by MTS assay; assay type: functional, cell-based; settings: PC-3, 72 h
[7] = tested on: HT-29; test: Antiproliferative activity against human HT-29 cells after 72 hrs by MTS assay; assay type: functional, cell-based; settings: HT-29, 72 h
[8] = tested on: MCF7; test: Antiproliferative activity against human MCF7 cells after 72 hrs by MTS assay; assay type: functional, cell-based; settings: MCF7, 72 h
[9] = tested on: Nucleic Acid; test: Binding affinity to DNA assessed as inhibition of cleavage of DNA substrate up to 100 uM by Dnase1 footprinting assay; assay type: nucleic-acid assay
Outline: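 DNase I is then added to a final concentration of about 0.01 unit/mL. Digestion runs 3 min and is stopped by freeze-drying. Protected sites are localized on the gel.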

[10] = tested on: Calf thymus DNA; test: Binding affinity to calf thymus DNA by fluorescence titration assay; assay type: nucleic-acid assay, Bos taurus
Outline: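 Intrinsic drug fluorescence is measured at room temperature with excitation at 360 nm and emission scanned over 380–520 nm. Drug is held at 10 μM with DNA at 0.01–1 mM, each sample prepared separately. The apparent KD is obtained by nonlinear least-squares fitting to KD = [ligand][DNA]/[ligand-DNA].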

[11] = tested on: Nucleic Acid; test: Binding affinity to DNA assessed as inhibition of cleavage of DNA substrate by densitometric analysis; assay type: nucleic-acid assay

| SMILES | ΔTm [1] | ΔTm [2] | also measured |
| --- | --- | --- | --- |
| COc1cc2ncnc(Oc3cccc(NC(=O)Nc4ccccc4)c3)c2cc1OC | 0.4 °C | 0.5 °C |  |
| COc1cc2ncnc(Nc3cccc(C)c3)c2cc1OC | 0.3 °C | 0.3 °C |  |
| COc1cc2ncnc(Nc3ccc(C)c(Cl)c3)c2cc1OC | 0.3 °C | 0.4 °C |  |
| COc1cc2ncnc(N(C)c3cccc(C)c3)c2cc1OC | 7.1 °C | 9.7 °C |  |
| COc1cc2ncnc(Nc3cccc(Br)c3)c2cc1OC | 0.2 °C | 0.4 °C | Activity [3]: Active; Activity [4]: Active; inhibition [5]: inactive; IC50 [6]: > 10 µM; IC50 [7]: 10.1 µM; IC50 [8]: 4.7 µM |
| COc1cc2ncnc(N(Cc3ccccc3)c3ccc(C)c(Br)c3)c2cc1OC | 6.5 °C | 9.6 °C |  |
| COc1cc2ncnc(Nc3cccc(F)c3)c2cc1OC | 0.2 °C | 0.4 °C |  |
| COc1cc2ncnc(Nc3cccc(C(F)(F)F)c3)c2cc1OC | 0.2 °C | 0.5 °C |  |
| COc1cc2ncnc(Oc3ccc(NC(=O)Nc4ccccc4)cc3)c2cc1OC | 0.4 °C | 0.5 °C |  |
| COc1cc2ncnc(N(c3ccc(C)c(Br)c3)C(C)C)c2cc1OC | 5.8 °C | 12.4 °C |  |
| COc1cc2ncnc(N(C)c3ccc(C(F)(F)F)cc3)c2cc1OC | 6.5 °C | 9.1 °C |  |
| COc1cc2ncnc(Oc3ccc(Br)cc3F)c2cc1OC | 0.8 °C | 0.5 °C |  |
| COc1cc2ncnc(N(C)c3cccc(C(F)(F)F)c3)c2cc1OC | 5.8 °C | 9.5 °C |  |
| COc1cc2ncnc(Nc3cc(Br)ccc3Br)c2cc1OC | 0.4 °C | 0.5 °C |  |
| COc1cc2ncnc(N(CCN3CCCCC3)c3ccc(C)c(Br)c3)c2cc1OC | 13.5 °C | 27.7 °C | Activity [9]: Active |
| COc1cc2ncnc(N(C)c3cccc(NC(=O)Nc4ccccc4)c3)c2cc1OC | 6 °C | 9.9 °C |  |
| COc1cc2ncnc(Oc3ccc(F)c(Cl)c3)c2cc1OC | 1.2 °C | 0.5 °C |  |
| CN(c1ccc(F)c(Cl)c1)c1ncnc2cc3c(cc12)OCO3 | 2.8 °C | 4.6 °C |  |
| COc1cc2ncnc(Nc3ccc(Br)cc3F)c2cc1OC | 0.1 °C | 0.3 °C |  |
| COc1cc2ncnc(N(C)c3cccc(NC(=O)NC4CCCCC4)c3)c2cc1OC | 5.7 °C | 9.7 °C |  |
| CCN(c1ccc(C)c(Br)c1)c1ncnc2cc(OC)c(OC)cc12 | 8.8 °C | 13.4 °C |  |
| COc1cc2ncnc(N(C)c3cccc(F)c3)c2cc1OC | 7.3 °C | 9.8 °C |  |
| COc1cc2ncnc(N(C)c3ccc(C)c(C(F)(F)F)c3)c2cc1OC | 7.8 °C | 11 °C |  |
| COc1cc2ncnc(N(C)c3ccc(Br)cc3F)c2cc1OC | 1.4 °C | 3.3 °C |  |
| CCCCNC(=O)Nc1cccc(N(C)c2ncnc3cc(OC)c(OC)cc23)c1 | 5.7 °C | 8.1 °C |  |
| Fc1ccc(Nc2ncnc3cc4c(cc23)OCO4)cc1Cl | 0.3 °C | 0.4 °C |  |
| COc1ccc(NC(=O)Nc2cccc(N(C)c3ncnc4cc(OC)c(OC)cc34)c2)cc1 | 6.8 °C | 11 °C |  |

| SMILES | ΔTm [1] | ΔTm [2] | also measured |
| --- | --- | --- | --- |
| COc1cc2ncnc(N(C)c3cccc(Br)c3)c2cc1OC | 8.1 °C | 12.2 °C | inhibition [5]: inactive |
| COc1cc2ncnc(Nc3cccc(Cl)c3)c2cc1OC | 1.8 °C | 0.3 °C |  |
| COc1cc2ncnc(Nc3ccc(C)c(F)c3)c2cc1OC | 0.2 °C | 0.5 °C |  |
| COc1cc2ncnc(Nc3ccc(C)c(Br)c3)c2cc1OC | 0.2 °C | 0.4 °C |  |
| COc1cc2ncnc(Oc3cccc(Br)c3)c2cc1OC | 0.7 °C | 0.7 °C |  |
| COc1cc2ncnc(N(C)c3ccc(Br)cc3)c2cc1OC | 6 °C | 10.8 °C |  |
| COc1ccc(NC(=O)Nc2ccc(Oc3ncnc4cc(OC)c(OC)cc34)cc2)cc1 | 0.3 °C | 0.5 °C |  |
| CN(c1ccc(Br)cc1F)c1ncnc2cc3c(cc12)OCO3 | 3.6 °C | 4.2 °C |  |
| Fc1cc(Br)ccc1Nc1ncnc2cc3c(cc12)OCO3 | 0.3 °C | 0.5 °C |  |
| COc1cc2ncnc(N(C)c3ccc(NC(=O)Nc4ccccc4)cc3)c2cc1OC | 0.4 °C | 0.6 °C |  |
| COc1cc2ncnc(Nc3ccc(F)c(Cl)c3)c2cc1OC | 0.2 °C | 0.4 °C |  |
| CCNC(=O)Nc1cccc(N(C)c2ncnc3cc(OC)c(OC)cc23)c1 | 5.2 °C | 7.9 °C |  |
| CCCN(c1ccc(C)c(Br)c1)c1ncnc2cc(OC)c(OC)cc12 | 7 °C | 12.6 °C |  |
| CCN(CC)CCN(c1ccc(C)c(Br)c1)c1ncnc2cc(OC)c(OC)cc12 | 14 °C | 24.1 °C | Activity [3]: Active; Activity [4]: Active; Kd [10]: 40.2 µM; Activity [9]: Active; Activity [11]: Active; inhibition [5]: inactive; IC50 [6]: > 10 µM; IC50 [7]: 5.6 µM; IC50 [8]: 6.8 µM |
| COc1cc2ncnc(N(C)c3ccc(F)c(Cl)c3)c2cc1OC | 6.1 °C | 10.5 °C |  |
| COc1cc2ncnc(N(C)c3cccc(Cl)c3)c2cc1OC | 7.7 °C | 12.4 °C |  |
| COc1cc2ncnc(Nc3ccc(C(F)(F)F)cc3)c2cc1OC | 0.1 °C | 0.5 °C |  |
| COc1cc2ncnc(N(CCN(C)C)c3ccc(C)c(Br)c3)c2cc1OC | 9.9 °C | 20 °C |  |
| COc1cc2ncnc(N(C)c3ccc(C)c(Cl)c3)c2cc1OC | 8.9 °C | 13.7 °C |  |
| COc1cc2ncnc(Nc3ccc(C)c(C(F)(F)F)c3)c2cc1OC | 0.4 °C | 0.5 °C |  |
| COc1ccc(NC(=O)Nc2cccc(Oc3ncnc4cc(OC)c(OC)cc34)c2)cc1 | 0.2 °C | 0.3 °C |  |
| COc1cc2ncnc(N(C)c3ccc(C)c(F)c3)c2cc1OC | 7.3 °C | 11.3 °C |  |
| COc1cc2ncnc(N(C)c3cccc(NC(=O)Nc4ccc(F)c(Cl)c4)c3)c2cc1OC | 7.7 °C | 10.5 °C |  |
| COc1cc2ncnc(Nc3ccc(Br)cc3)c2cc1OC | 3.9 °C | 0.2 °C |  |
| COc1cc2ncnc(N(C)c3cc(Br)ccc3Br)c2cc1OC | 1.6 °C | 3.3 °C |  |
| CCCCNC(=O)Nc1ccc(N(C)c2ncnc3cc(OC)c(OC)cc23)cc1 | 0.3 °C | 0.4 °C |  |
| COc1cc2ncnc(N(C)c3ccc(C)c(Br)c3)c2cc1OC | 8.4 °C | 15 °C | Activity [3]: Active; Activity [4]: Active; Kd [10]: 326 µM; Activity [9]: Active; Activity [11]: Active; inhibition [5]: inactive; IC50 [6]: 9.5 µM; IC50 [7]: 6.3 µM; IC50 [8]: 9.9 µM |
